Assay results of several laboratories.
Lines come from different studies, so protocols differ.
Target: Serine/threonine-protein kinase Nek5 (NEK5, Homo sapiens, UniProt Q6P3R8)
Residues used in one study (Q6P3R8 1-708): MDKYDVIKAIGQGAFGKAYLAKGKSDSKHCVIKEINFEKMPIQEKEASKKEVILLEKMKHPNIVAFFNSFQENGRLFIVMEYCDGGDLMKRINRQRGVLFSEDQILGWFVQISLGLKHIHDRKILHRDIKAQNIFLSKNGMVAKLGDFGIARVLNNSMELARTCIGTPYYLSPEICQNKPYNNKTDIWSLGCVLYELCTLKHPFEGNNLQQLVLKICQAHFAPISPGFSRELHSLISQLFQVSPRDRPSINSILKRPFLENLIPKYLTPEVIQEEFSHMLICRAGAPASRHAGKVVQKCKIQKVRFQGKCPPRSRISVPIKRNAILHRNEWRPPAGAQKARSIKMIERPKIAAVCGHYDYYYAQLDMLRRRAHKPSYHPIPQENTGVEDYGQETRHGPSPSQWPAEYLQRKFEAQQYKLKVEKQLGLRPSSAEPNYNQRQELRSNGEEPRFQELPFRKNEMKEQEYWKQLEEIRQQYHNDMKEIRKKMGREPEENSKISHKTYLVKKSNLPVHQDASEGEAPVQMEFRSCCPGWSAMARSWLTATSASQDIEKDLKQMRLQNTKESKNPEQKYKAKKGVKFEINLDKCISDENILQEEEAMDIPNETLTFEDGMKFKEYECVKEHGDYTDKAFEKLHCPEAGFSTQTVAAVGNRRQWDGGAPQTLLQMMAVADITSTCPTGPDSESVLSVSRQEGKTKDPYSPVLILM

The remaining binding of `FC(F)(F)c1ccc2c(c1)nc(-c1cccnc1)n2C1CC1` is reported as 100% (cell-free assay; competition with immobilised ligand; 1 µM).
For `CN(CCCC(F)(F)F)c1nccc(-c2cnn3ncccc23)n1`, the remaining binding was 100% (binding; 1 µM).
`C[C@H](NC(=O)c1cnc2n1[C@](C)(Cc1ccc(C#N)cc1)C(=O)N2c1cc(Cl)c(F)c(Cl)c1)C(=O)NC1(c2ccccn2)CC1` gave a remaining binding of 100% (cell-free assay; competition with immobilised ligand; 1 µM).
`COc1cnc(Nc2cccc(S(N)(=O)=O)c2)nc1N1CCN(c2ccccc2)CC1` gave a remaining binding of 42% (binding; competition with immobilised ligand; 1 µM).
For `O=C(NCCCN1CCOCC1)c1ccc(Nc2ncc(Cl)c(-c3ccc(Cl)s3)n2)cc1`, the remaining binding was 0% (binding; competition with immobilised ligand; 1 µM).
For `Nc1ncc2c(n1)-c1c([nH]c3ccc(C#CC4CC4)cc13)CCCC2`, the remaining binding was 100% (binding; competition with immobilised ligand; 1 µM).
With `C[C@H]1CCN(c2nccc(-c3cnn4ncccc34)n2)C1` the remaining binding was 90% (binding; 1 µM).
The remaining binding of `CCN1CCN(Cc2ccc(C(=O)Nc3ccc(C)c(Oc4ccc5c(c4)CC(=O)N5)c3)cc2C(F)(F)F)CC1` is reported as 100% (binding; competition with immobilised ligand; 1 µM).
`Cn1nc(C(F)(F)F)cc1-c1cnc(N2CCc3cc(S(=O)(=O)Nc4c(F)cc(Cl)cc4F)cc(N4CCCC4=O)c32)nc1` gave a remaining binding of 86% (cell-free assay; competition with immobilised ligand; 1 µM).
The remaining binding of `CN(C)c1nccc(-c2cnn3ncccc23)n1` is reported as 100% (binding; 1 µM).
`Cc1noc([C@H]2C[C@@H](c3ccc(C(F)(F)F)cc3)CN(C(=O)N3CCS(=O)(=O)C3)C2)n1` has a remaining binding of 100% (cell-free assay; competition with immobilised ligand; 1 µM).
`O=C(c1ccc(Nc2nccc(-c3cc4ccccc4s3)n2)cc1)N1CCC(N2CCCC2)CC1` gave a remaining binding of 15% (binding; competition with immobilised ligand; 1 µM).
`C=CC(=O)N1CCC(C(=O)NCC(=O)N2CCN(c3nc(-c4cnc(N)nc4C(F)F)nc(N4CCOCC4)n3)CC2)CC1` gave a remaining binding of 100% (binding; competition with immobilised ligand; 1 µM).
`O=C(c1ccc(Nc2ncc(Cl)c(-c3cc4ccccc4s3)n2)cc1)N1CCC(N2CCCC2)CC1` has a remaining binding of 0% (binding; competition with immobilised ligand; 1 µM).
With `COc1ncc2cc3ccccc3nc2c1C#N` the remaining binding was 88% (cell-free assay; competition with immobilised ligand; 5 µM).
With `Cc1cnn2ncc(-c3ccnc(N(C)C)n3)c2c1` the remaining binding was 100% (binding; 1 µM).
`COc1ccc2c(O[C@@H]3C[C@H]4C(=O)N[C@]5(C(=O)O)CC5/C=C\CCCCC[C@H](NC(=O)OC5CCCC5)C(=O)N4C3)cc(-c3csc(NC(=O)C(C)C)n3)nc2c1C` (stereo partly drawn) has a remaining binding of 98% (cell-free assay; competition with immobilised ligand; 1 µM).
The remaining binding of `c1cnn2ncc(-c3ccnc(N4CCC45COC5)n3)c2c1` is reported as 97% (binding; 1 µM).
`O=C(NCC1CCOCC1)c1n[nH]cc1NC(=O)c1c(F)cccc1F` has a remaining binding of 100% (binding; competition with immobilised ligand; 1 µM).
The remaining binding of `C[C@H](c1ccc(F)cc1)N(Cc1cccc(C(=O)O)c1)C(=O)c1cnc2ccccc2c1` is reported as 100% (cell-free assay; competition with immobilised ligand; 1 µM).
With `N[C@H]1CCN(c2nccc(-c3cnn4ncccc34)n2)C1` the remaining binding was 87% (binding; 1 µM).
